Screens deposited in PubChem BioAssay by Broad Institute.
Only some compounds are listed: those with a hit (about 3.5% of all), similar ones and a draw of the others.
Cneo AK release: Cryptococcus neoformans cell lysis inducers, primary screen, AK release luminescence, single concentration. C. neoformans lysis, adenylate kinase release luminescence, 4 h; normalised: neutral wells 0, clomiphene wells 100. lysis activity, % at 15 µM. 360,000 compounds, 0.2% hits;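 active means mean lysis activity across replicates of at least 80%, whatever share of replicates individually reach that level; inactive means mean lysis activity below 80%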
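Schedule: static 4 h at 37 °C with compound, 1 h detection; system: C. neoformans cells; benchmarks: Clomiphene as positive control; buffer or medium: fresh YPD medium; measure: luminescence rise reflecting yeast cell lysis; measured by: luminescent adenylate kinase detection reagent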
MITF act: activators of MITF-driven TRPM1 promoter reporter, primary screen, cell-based, SK-MEL-5, luciferase, single point; SK-MEL-5 TRPM1-promoter luciferase, 24 h; % of positive control, neutral wells = 0; activation, % at 12.5 µM; 300,000 compounds, 0.75% hits; AID 588334, 2011;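 active means mean activation of at least 80% with every replicate also reaching 80%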
Wnt bcat act: Wnt/beta-catenin pathway activators, primary screen, cell-based, plate reader, single point; Wnt/beta-catenin reporter cell assay, activator; 300,000 compounds, 1.2% hits; activation, % at 9.35 µM; in the data active means activation above about 30%, passing the limit was not always enough
esBAF inh: Bmi1 luciferase reporter increase in mESCs, primary screen, esBAF inhibitor project, mouse ES cells, Bmi1 luciferase knock-in, single point. 350,000 compounds, 2% hits. reporter increase, % at 12.5 µM. 24 h; 100% = twice the neutral-well signal; in the data active means activation above about 40%;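 further: a rise in the Bmi1 reporter signal indicates esBAF inhibition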
Env fusion inh: inhibitors of HIV-1 Env-driven cell-cell fusion, primary screen, HeLa-JRFL effector, CEM21 target cells, luciferase; inhibition, % at 12.3 µM; 360,000 compounds, 1.1% hits; AID 651610, 2012;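 active means mean replicate inhibition score of at least 50 and every replicate individually at or above 50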
ERAP1 inh: human ERAP1 aminopeptidase inhibitors, primary screen, biochemical, single point, plate reader. AID 652197, 2013. 340,000 compounds, 0.15% hits. inhibition, % at 10.7 µM. recombinant ERAP1, Leu-AMC fluorescence, 60 min;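 active means mean replicate inhibition of at least 30%, or all replicates individually reaching that 30% level; inactive means mean below 30% and not every replicate reaching it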
Numbers stand for hits; [ ] = dose if it differs, or a comment.

Results for CCNC(=O)Nc1ccc2c(c1)C(=O)N(C)[C@@H]1CC[C@H](CC(=O)N[C@H](C)c3ccccc3)O[C@@H]1CO2 ?
Cneo AK release: inactive; esBAF inh: inactive; Env fusion inh: inactive

Results for CCN(CC)S(=O)(=O)c1cc([N+](=O)[O-])ccc1NNC(=O)Nc1ccccc1OC ?
Cneo AK release: inactive; MITF act: inactive; Wnt bcat act: inactive; esBAF inh: inactive; Env fusion inh: inactive

Results for Cc1cc(NC(=O)COc2ccc(C)c(C)c2)no1 ?
MITF act: 90; Wnt bcat act: inactive; esBAF inh: inactive; Env fusion inh: inactive; ERAP1 inh: inactive

Results for Cc1cc2oc(=O)cc(COC(=O)c3n[nH]c4ccccc34)c2cc1C ?
Cneo AK release: inactive; MITF act: 92; esBAF inh: inactive

Results for O=C(COc1ccccc1Cl)Nc1ccc2c(c1)OCO2 ?
Cneo AK release: inactive; MITF act: 121.1; Wnt bcat act: inactive; esBAF inh: inactive; Env fusion inh: inactive; ERAP1 inh: inactive

How did C=CCn1c(SCC(=O)Nc2sccc2C(N)=O)nc2sc(C)c(C)c2c1=O do in these assays?
Cneo AK release: inactive; MITF act: inactive; Wnt bcat act: inactive; esBAF inh: inactive; Env fusion inh: 58

How did CCN(C(=O)C1CCN(c2nc(-c3ccc(OC)cc3)no2)CC1)c1ccc(OC)cc1 do in these assays?
Cneo AK release: inactive; Wnt bcat act: inactive; esBAF inh: inactive; Env fusion inh: 60; ERAP1 inh: inactive

Results for C[C@@H]1CCCCO[C@@H](CN(C)C(=O)C2CCCCC2)[C@@H](C)CN([C@@H](C)CO)C(=O)c2cc(NC(=O)Nc3cccc4ccccc34)ccc2O1 ?
Cneo AK release: inactive; esBAF inh: inactive; Env fusion inh: inactive; ERAP1 inh: inactive

What do the screens show for `O=C(O)CN1C(=O)/C(=C\c2ccccc2OCc2ccc(F)cc2)SC1=S`?
Cneo AK release: inactive; MITF act: inactive; Wnt bcat act: inactive; esBAF inh: inactive; Env fusion inh: inactive; ERAP1 inh: 32

Results for Cc1ccc(CCNC(=O)C2CCC(=O)N(Cc3ccccc3F)C2)o1 (stereo unspecified) ?
Cneo AK release: inactive; MITF act: inactive; Wnt bcat act: inactive; esBAF inh: 55; Env fusion inh: inactive; ERAP1 inh: inactive

How did N/C(=N\OC(=O)CCC1CCCC1)c1ccccn1 do in these assays?
MITF act: inactive; Wnt bcat act: 52; Env fusion inh: inactive

What do the screens show for `CCCCn1cnc2c(SCc3ccccc3F)nc(N)nc21`?
MITF act: inactive; Wnt bcat act: inactive; esBAF inh: 49.7; Env fusion inh: inactive; ERAP1 inh: inactive

How did N/C(=N\OC(=O)COc1ccc(Br)cc1)c1cccnc1 do in these assays?
Cneo AK release: inactive; MITF act: inactive; Wnt bcat act: inactive; Env fusion inh: inactive

What do the screens show for `Cc1ccc2[nH]c3c(c2c1)CC/C(=C/c1ccccc1)C3=O`?
Cneo AK release: inactive; Wnt bcat act: inactive; esBAF inh: 91; Env fusion inh: inactive

Results for C[C@H](CO)N1C[C@H](C)[C@H](CN(C)C(=O)NC2CCCCC2)Oc2ncc(-c3cccc(C(F)(F)F)c3)cc2C1=O ?
Cneo AK release: inactive; esBAF inh: inactive; Env fusion inh: inactive; ERAP1 inh: inactive

What do the screens show for `Oc1ccc(Nc2nc(-c3ccc4ccccc4c3)cs2)cc1`?
Cneo AK release: inactive; MITF act: inactive

What do the screens show for `COc1ccc(C(=O)Cc2cc3ccccc3oc2=O)cc1`?
Cneo AK release: inactive; MITF act: 121; Wnt bcat act: inactive; esBAF inh: 56; Env fusion inh: inactive; ERAP1 inh: inactive

What do the screens show for `c1ccc(COc2ccc(-c3cc4nc(NCCN5CCOCC5)ccn4n3)cc2)cc1`?
Cneo AK release: inactive; Wnt bcat act: inactive; esBAF inh: 49; Env fusion inh: inactive; ERAP1 inh: inactive

Results for COC(=O)[C@]12C[C@H](CC(=O)NCCC(C)C)C(=O)N(Cc3ccc4c(c3)OCO4)C1=C[C@H](C(C)(C)C)O[C@@H]2C ?
Wnt bcat act: inactive; Env fusion inh: inactive; ERAP1 inh: inactive

How did O=C(C[C@H]1CC[C@@H](NC(=O)CN2CCOCC2)[C@@H](CO)O1)NCCc1ccncc1 do in these assays?
Cneo AK release: inactive; esBAF inh: inactive; Env fusion inh: inactive; ERAP1 inh: inactive

How did COc1cc(/C=N/Nc2nc(C)cc(C)n2)ccc1O do in these assays?
Cneo AK release: inactive; Wnt bcat act: inactive; esBAF inh: inactive; Env fusion inh: inactive; ERAP1 inh: inactive

How did COc1cc2c(oc(=O)c3cc(C)cc(OC)c32)c2c(C3OC(C)C(O)C(C)(O)C3O)ccc(O)c12 (stereo unspecified) do in these assays?
Wnt bcat act: inactive; Env fusion inh: 56.3; ERAP1 inh: inactive

What do the screens show for `COc1cc(-c2cc3nc(NCCOc4ccccc4)ccn3n2)cc(OC)c1OC`?
Cneo AK release: inactive; Wnt bcat act: inactive; esBAF inh: inactive; Env fusion inh: inactive; ERAP1 inh: inactive

Results for CCNC(=O)C[C@H]1CC[C@H]2[C@@H](COc3ccc(NS(C)(=O)=O)cc3C(=O)N2C)O1 ?
Cneo AK release: inactive; esBAF inh: inactive; Env fusion inh: inactive; ERAP1 inh: inactive

What do the screens show for `CCNC(=O)NC(=O)COc1ccccc1C#N`?
Cneo AK release: inactive; MITF act: 93; esBAF inh: 91

Results for C/C=C/c1ccc([C@H]2[C@H](CO)N(S(=O)(=O)CC)C23CN(C(=O)CC)C3)cc1 ?
ERAP1 inh: inactive

Results for COc1ccc(NC(=O)c2sc3nc(C)cc(C)c3c2N)cc1 ?
Cneo AK release: inactive; MITF act: 104.5; Wnt bcat act: inactive; esBAF inh: inconclusive; Env fusion inh: inactive; ERAP1 inh: inactive

How did C[C@@H]1CCCCO[C@@H](CN(C)S(=O)(=O)c2ccc(Cl)cc2)[C@@H](C)CN([C@@H](C)CO)C(=O)c2cc(NC(=O)Nc3ccccc3)ccc2O1 do in these assays?
Cneo AK release: inactive; esBAF inh: inactive; Env fusion inh: inactive; ERAP1 inh: inactive

How did O=C(O)CCSc1ccccn1 do in these assays?
MITF act: inactive; Wnt bcat act: inactive; esBAF inh: inactive; Env fusion inh: inactive; ERAP1 inh: inactive

How did CCCC(=O)Nc1nc(-c2ccc3c(c2)OCCO3)cs1 do in these assays?
Cneo AK release: inactive; MITF act: 90.7; Wnt bcat act: inactive; esBAF inh: inactive; Env fusion inh: inactive; ERAP1 inh: inactive

Results for Nc1nonc1-n1nnc(C(=O)N/N=C/c2ccc(OCc3cccc(Cl)c3)cc2)c1CN1CCCCC1 ?
MITF act: 106; Wnt bcat act: inactive; Env fusion inh: inactive; ERAP1 inh: inactive

Results for C[C@@H]1CCCCO[C@@H](CN(C)S(=O)(=O)c2cn(C)cn2)[C@@H](C)CN([C@H](C)CO)C(=O)c2cc(NS(=O)(=O)c3cccs3)ccc2O1 ?
Cneo AK release: inactive; esBAF inh: inactive; Env fusion inh: inactive; ERAP1 inh: inactive
